Active and inactive are the calls of the source. No cut-off for these calls is given here.
Tests used:
[1] = Effect on hypoxanthine/xanthine oxidase-induced superoxide radical scavenging activity up to 100 uM incubated for 1 min measured for 15 mins by cytochrome C assay; assay type: functional
Procedure, shortened: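 Superoxide from hypoxanthine (100 μM)/xanthine oxidase in PBS with catalase (200 U/mL), compound 1–100 μM, detected by cytochrome C (46 μM) reduction at 550 nm. After 1 min stabilization, read kinetically 1/min for 15 min. Linear slope gave % scavenging. SOD (575 U/mL) as positive control. Means ± SEM of 4 experiments, ANOVA/Dunnett.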

[2] = Cytotoxicity against HASMCs assessed as cell viability at 100 uM after 24 hrs by calcein/AM/ethidium homodimer-1 staining based fluorescence microscopic analysis relative to control; settings: human, HASMC cells; read-out: Activity
Procedure, shortened: (§1)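 HASMs (before passage 10) grown to 80% confluence, then serum-reduced (0.1% FBS) for 24 h. Cells were pretreated with compound for 30 min, then given TGF-β (2 ng/ml) for 24 h. Stained with calcein/AM (2 μM) and ethidium homodimer-1 (4 μM) for 10 min at room temperature, read by fluorescence microscopy. Controls: untreated cells as negative, 70% ethanol for 30 min as positive.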

NADPH oxidase 4 = molecular target: T1, NADPH oxidase 4 (Homo sapiens, UniProt Q9NPH5); assay: Inhibition of Nox4 in HASMCs assessed as reduction in TGFbeta-induced increase in smooth muscle alpha actin level pretreated for 30 mins followed by TGFbeta stimulation after 24 hrs by Western blot analysis
T1 sequence (Q9NPH5 whole entry): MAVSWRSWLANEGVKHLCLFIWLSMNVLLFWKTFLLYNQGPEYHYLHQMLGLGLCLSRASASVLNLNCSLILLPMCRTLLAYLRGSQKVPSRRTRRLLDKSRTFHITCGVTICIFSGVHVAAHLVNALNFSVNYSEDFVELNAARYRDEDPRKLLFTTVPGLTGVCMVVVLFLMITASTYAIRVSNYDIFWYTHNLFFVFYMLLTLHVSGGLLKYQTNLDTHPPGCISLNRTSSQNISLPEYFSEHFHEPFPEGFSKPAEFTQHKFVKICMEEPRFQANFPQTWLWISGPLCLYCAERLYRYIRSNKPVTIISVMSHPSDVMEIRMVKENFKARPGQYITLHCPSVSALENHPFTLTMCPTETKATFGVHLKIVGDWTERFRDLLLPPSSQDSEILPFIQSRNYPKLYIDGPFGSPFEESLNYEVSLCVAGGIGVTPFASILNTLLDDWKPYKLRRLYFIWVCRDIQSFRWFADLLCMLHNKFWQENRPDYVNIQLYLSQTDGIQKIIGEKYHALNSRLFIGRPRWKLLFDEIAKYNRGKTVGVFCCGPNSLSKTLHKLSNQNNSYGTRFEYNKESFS
Procedure, shortened: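 HASMs (<passage 10) at 80% confluence, serum-reduced (0.1% FBS) 24 h, pretreated 30 min with compound (1–100 μM), then TGF-β 2 ng/ml for 24 h. Lysates blotted for α-SMA normalized to β-tubulin, ECL detection. TGF-β alone set as 100%. IC50 by non-linear regression, means ± SEM from 3–4 independent experiments.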

HASMC = assay: Effect on TGFbeta-induced Nox4 mRNA expression in HASMCs at 1 to 100 uM pretreated for 30 mins followed by TGFbeta addition measured after 24 hrs by qPCR analysis; assay type: functional, cell-based; settings: Homo sapiens
[3] = Effect on hydrogen peroxide radical scavenging activity up to 100 uM measured after 5 mins by Amplex Red assay; assay type: functional
Procedure, shortened: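 Cell-free H2O2 consumption. Exogenous H2O2 incubated 5 min with compound (1–100 μM) in reaction buffer. Amplex Red/horseradish peroxidase then added for 30 min at room temperature in the dark. Resorufin read at ex 530/em 590 nm. DMSO solvent control. Means ± SEM of 3 independent experiments, one-way ANOVA with Dunnett's test.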

[4] = Cytotoxicity against HASMCs assessed as cell viability at 10 uM after 24 hrs by calcein/AM/ethidium homodimer-1 staining based fluorescence microscopic analysis relative to control; settings: human, HASMC cells; read-out: Activity; procedure, shortened: as §1

| SMILES | Activity [1] | viability at 24 h, 100 µM [2] | IC50 (NADPH oxidase 4) | Activity (HASMC) | Activity [3] | viability at 24 h, 10 µM [4] |
| --- | --- | --- | --- | --- | --- | --- |
| O=C1N(c2ccc(C(F)(F)F)cc2)CCCN1S(=O)(=O)c1ccc(F)cc1 | inactive | 100% | 3.7 µM | inactive | inactive | – |
| COc1ccc(S(=O)(=O)N2CCN(c3ccc(C(F)(F)F)cc3)C2=O)cc1 | inactive | – | 0.5 µM | inactive | inactive | 97% |
| COc1ccc(S(=O)(=O)N2CCCN(c3ccc(C(F)(F)F)cc3)C2=O)cc1 | inactive | 92% | 27 µM | inactive | inactive | – |

From ChEMBL document CHEMBL4184268, “Design, synthesis, and biological evaluation of inhibitors of the NADPH oxidase, Nox4” (Bioorg Med Chem, 2018)
